Reference: ChEMBL document CHEMBL1130297, “Synthesis of 5,6-dihydro-4-hydroxy-2-pyrones as HIV-1 protease inhibitors: the profound effect of polarity on antiviral activity” (J Med Chem, 1997)

Key:
[1] = target: Human immunodeficiency virus type 1 protease (Human immunodeficiency virus 1, UniProt Q72874); assay: In vitro inhibition activity against HIV-1 protease.
Summary of the method: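 HIV-1 protease inhibition read by HPLC assay at pH 6.2, modified from an earlier method. Buffer: 1.0 mM dithiothreitol, 80 mM MES, 160 mM NaCl, 1.0 mM EDTA, 0.1% polyethylene glycol (MW 8000). Final protease concentration 1.5 nM. IC50 values reported.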

[2] = Cytotoxicity in CEM cells in the absence of virus; format: cell-based; details: human, CEM (CCRF-CEM) cells; read-out: TC50 (the source's name)
Summary of the method: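 Toxicity read in uninfected CEM cells (no virus present), run alongside the cellular antiviral protocol. Reported as TC50.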

CCRF-CEM = assay: Antiviral activity in HIV infected CEM cells.; format: functional, cell-based; details: Homo sapiens
Summary of the method: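 Cytopathic-effect protection assay in HIV-infected CEM cells by a standard protocol. EC50 taken as the concentration at which 50% of cells are protected from cytopathic effects.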

Structure (SMILES) | IC50 [1] | EC50 (CCRF-CEM) | CC50 [2]
Cc1cc(SC2=C(O)OC(CCc3ccccc3)(c3ccccc3)CC2=O)c(C(C)(C)C)cc1OCCO (stereo not drawn) | 0.0068 µM | > 20 µM | 20 µM
Cc1cc(SC2=C(O)OC(CCc3ccc(O)cc3)(c3ccccc3)CC2=O)c(C(C)(C)C)cc1CO (stereo not drawn) | 0.0017 µM | 4.7 µM | > 100 µM
Cc1ccc(C(C)(C)C)c(SC2=C(O)OC(CCc3ccc(O)cc3)(c3ccccc3)CC2=O)c1 (stereo not drawn) | 0.011 µM | > 69 µM | 69 µM
Cc1ccc(C(C)(C)C)c(SC2=C(O)OC(CCc3ccccc3)(c3ccccc3)CC2=O)c1 (stereo not drawn) |  | > 55 µM | 55 µM
Cc1ccc(C(C)(C)C)c(SC2=C(O)OC(CCc3ccccc3)(c3ccc(N)cc3)CC2=O)c1 (stereo not drawn) | 0.032 µM | > 67 µM | 67 µM
Cc1ccc(C(C)(C)C)c(SC2=C(O)OC(CCc3ccccc3)(c3ccc(O)cc3)CC2=O)c1 (stereo not drawn) | 0.04 µM | > 23 µM | 23 µM
Cc1ccc(C(C)(C)C)c(SC2=C(O)OC(CCc3ccc(N)cc3)(c3ccccc3)CC2=O)c1 (stereo not drawn) | 0.024 µM | > 54 µM | 54 µM
Cc1cc(SC2=C(O)OC(CCc3cccc(O)c3)(c3ccccc3)CC2=O)c(C(C)(C)C)cc1CO (stereo not drawn) | 0.0025 µM | 6.1 µM | > 100 µM
COc1cc(C(C)(C)C)c(SC2=C(O)OC(CCc3ccccc3)(c3ccccc3)CC2=O)cc1C (stereo not drawn) | 0.015 µM | > 33 µM | 33 µM
Cc1cc(SC2=C(O)OC(CCc3ccccc3)(c3ccccc3)CC2=O)c(C(C)(C)C)cc1O (stereo not drawn) | 0.033 µM | > 23 µM | 23 µM
COCc1cc(C(C)(C)C)c(SC2=C(O)OC(CCc3ccccc3)(c3ccc(OCCO)cc3)CC2=O)cc1C (stereo not drawn) | 0.0045 µM | > 18 µM | 18 µM
Cc1cc(SC2=C(O)OC(CCc3ccc(O)cc3)(c3ccc(O)cc3)CC2=O)c(C(C)(C)C)cc1CO (stereo not drawn) | 0.12 µM | > 21 µM | 21 µM
Cc1ccc(C(C)(C)C)c(SC2=C(O)OC(CCc3ccccc3)(c3ccc(OCCO)cc3)CC2=O)c1 (stereo not drawn) | 0.012 µM | 9.4 µM | 23 µM
Cc1cc(SC2=C(O)OC(CCc3ccccc3)(c3ccc(OCCO)cc3)CC2=O)c(C(C)(C)C)cc1CO (stereo not drawn) | 0.0014 µM | 4.2 µM | 67 µM

More lines, main results first:

IC50 [1] | EC50 (CCRF-CEM) | Structure (SMILES) | CC50 [2]
0.0066 µM | 2.5 µM | Cc1cc(SC2=C(O)OC(CCc3ccccc3)(c3ccccc3)CC2=O)c(C(C)(C)C)cc1CO (stereo not drawn) | 66 µM
0.0032 µM | 1.4 µM | Cc1cc(SC2=C(O)OC(CCc3ccc(N)cc3)(C3CCCCC3)CC2=O)c(C(C)(C)C)cc1CO (stereo not drawn) | 80 µM
0.0043 µM | 2.5 µM | Cc1cc(SC2=C(O)OC(C)(CCc3ccc(O)cc3)CC2=O)c(C(C)(C)C)cc1CO (stereo not drawn) | > 100 µM
0.0064 µM | 1.8 µM | Cc1cc(SC2=C(O)OC(CCc3ccccc3)(c3ccc(OCCO)cc3)CC2=O)c(C(C)(C)C)cc1OCCO (stereo not drawn) | 25 µM
 | 2 µM | COc1ccc(C2(CCc3ccc(O)cc3)CC(=O)C(Sc3cc(C)c(CO)cc3C(C)(C)C)=C(O)O2)cc1 (stereo not drawn) | > 100 µM
0.0037 µM | 4.2 µM | Cc1cc(SC2=C(O)OC(CCc3ccccc3)(c3ccc(OCCO)cc3)CC2=O)c(C(C)(C)C)cc1O (stereo not drawn) | 27 µM
0.0031 µM | 3.7 µM | Cc1cc(SC2=C(O)OC(CCc3ccc(N)cc3)(c3ccccc3)CC2=O)c(C(C)(C)C)cc1CO (stereo not drawn) | 94 µM
0.0041 µM | 0.5 µM | Cc1cc(SC2=C(O)OC(CCc3ccc(O)cc3)(C3CCCCC3)CC2=O)c(C(C)(C)C)cc1CO (stereo not drawn) | 75 µM
0.0036 µM | 0.6 µM | Cc1cc(SC2=C(O)OC(CCc3ccc(O)cc3)(C(C)C)CC2=O)c(C(C)(C)C)cc1CO (stereo not drawn) | > 100 µM
0.004 µM | 3.1 µM | Cc1cc(SC2=C(O)OC(CCc3cccc(N)c3)(c3ccccc3)CC2=O)c(C(C)(C)C)cc1CO (stereo not drawn) | 23 µM
0.0027 µM | 0.5 µM | Cc1cc(SC2=C(O)OC(CCc3ccc(N)cc3)(C(C)C)CC2=O)c(C(C)(C)C)cc1CO (stereo not drawn) | > 100 µM
